Measurements as given in paper PMC7826402 (Proceedings of the National Academy of Sciences of the …, 2021).

Assays:
CXCR4 [1] = settings: cited from earlier work
[2] = system: CXCR4-mediated HIV-1 infection; assay: CXCR4-tropic HIV-1 NL4-3 infection of GHOST-CXCR4 cells; format: cell-based, HIV-1 in human osteosarcoma (GHOST) cells; settings: GHOST-CXCR4, HIV-1 NL4-3; three experiments
CCR5 = settings: cited from earlier work
GPR15 [3] = assay: GPR15 cell surface down-modulation in GHOST-GPR15 and CEM-M7 cells; format: cell-based, human
[4] = system: GPR15-mediated SIVmac239 infection; assay: Inhibition of GPR15-mediated SIVmac239 infection of GHOST-GPR15 cells; format: cell-based, SIVmac239 in human osteosarcoma (GHOST) cells
How it was run: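 GHOST-GPR15 cells were seeded, cultured overnight and treated with test peptide for 2 h at 37 °C. They were then infected with SIVmac239 carrying Firefly luciferase in place of nef. Three days post-infection, cells were lysed and luciferase activity (RLU) was measured. Runs were at least in triplicate (mean ± SEM), and IC₅₀ was derived from increasing peptide concentrations.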

CXCR4 [5] = assay: CXCR4 surface expression on PBMCs; format: cell-based, human; settings: 10 µM, 1 h at 37°C; FACS; n = 3 donors
GPR15 [6] = assay: Calcium release in GPR15-expressing CHO cells; format: cell-based; settings: CHO cells with human GPR15 and Gα16; aequorin; quadruplicate
GPR15 [7] = assay: GPR15 surface expression on PBMCs; format: cell-based, human; settings: 10 µM, 1 h at 37°C; FACS; n = 3 donors

c1cc(CN2CCCNCCNCCCNCC2)ccc1CN1CCCNCCNCCCNCC1 [AMD3100, reference compound]
antagonism of chemokine signaling via CXCR4 (CXCR4 [1]): antagonize chemokine signaling via these GPCRs | inhibition of CXCR4-mediated HIV-1 infection [2]: in contrast to the small molecule inhibitor AMD3100, neither CysC95-146 nor GPR15L inhibited

CXCL-12/SDF-1: chemokine ligand of CXCR4
inhibition of CXCR4-mediated HIV-1 infection by chemokine ligand (CXCR4 [1]): inhibit CCR5- or CXCR4-mediated HIV-1 infection, respectively

Maraviroc [reference compound]
antagonism of chemokine signaling via CCR5 (CCR5): antagonize chemokine signaling via these GPCRs

GPR15L: agonistic chemokine ligand of GPR15 (KRRPAKAWSGRRTRLCCHRVPSPNSTNLKGHHVRLCKPCKLEPEPRLWVVPGALPQV; UniProt Q6UWK7 25-81, looked up)
GPR15 cell surface expression (GPR15 [3]; GHOST-GPR15 and CEM-M7 cells, 30 min at 37°C or 4°C, flow cytometry): induced down-regulation of GPR15 from the surface of GHOST-GPR15 and CEM-M7 cells | GPR15 receptor internalization on ice (GPR15 [3]; cells kept on ice (4°C)): strongly reduced | effect of GPR15L on antiviral activity of CysC95-146 ([4]; GHOST-GPR15 treated with CysC95-146 in presence or absence of GPR15L, SIVmac239 luciferase reporter): did not enhance the antiviral activity of CysC95-146 | inhibitory effect on HIV and SIV entry ([4]; overall statement (Discussion)): little if any inhibitory effect on HIV and SIV entry | CXCR4 surface expression on PBMCs (CXCR4 [5]): induced significant down-modulation of CXCR4 | calcium release (GPR15 signaling) (GPR15 [6]): GPR15 signaling was confirmed | reduction of GPR15 cell surface expression on PBMCs (GPR15 [7]): ~40% | inhibition of CXCR4-mediated HIV-1 infection [2]: neither CysC95-146 nor GPR15L inhibited CXCR4-mediated HIV-1 infection

B1: CCL5/RANTES: chemokine ligand of CCR5 (protein, UniProt P13501 24-91, looked up)
C-C motif chemokine 5: SPYSSDTTPCCFAYIARPLPRAHIKEYFYTSGKCSNPAVVFVTRKNRQVCANPEKKWVREYINSLEMS
inhibition of CCR5-mediated HIV-1 infection by chemokine ligand (CCR5): inhibit CCR5- or CXCR4-mediated HIV-1 infection, respectively

B2: cystatin C: small (13 kDa) basic protein; human Cystatin C protein (purified, from human urine) (protein, UniProt P01034 27-146, looked up)
Cystatin-C: SSPGKPPRLVGGPMDASVEEEGVRRALDFAVGEYNKASNDMYHSRALQVVRARKQIVAGVNYFLDVELGRTTCTKTQPNLDNCPFHDQPHLKRKAFCSFQIYAVPWQGTMTLSKSTCQDA
inhibition of GPR15-mediated SIVmac239 infection (in words) ([4]; GHOST-GPR15 cells, SIVmac239 F-Luc, peptide preincubation 1 – 2 h 37 °C, 3 dpi): little inhibitory effect
